Active and inactive are the calls of the source. The rule behind the calls is not given here.
Assays:
[1] = system: HT-29; assay: Cytotoxicity against human HT-29 cells assessed as cell viability up to 5 uM after 54 hrs by CytoTox-Glo assay; type: cell-based; settings: ht-29, 54 h
[2] = system: HT-29; assay: Cytotoxicity against human HT-29 cells assessed as reduction in cell viability after 54 hrs by CytoTox-Glo assay; settings: HT-29, 54 h
[3] = biological target: T1, Peroxisome proliferator-activated receptor gamma (Homo sapiens) (UniProt P37231); assay: Agonist activity at PPARgamma in human HT29 cells assessed as reduction in TNFalpha-induced GRO-alpha gene expression in at 10 uM after 48 hrs by ELISA; type: cell-based; settings: HT-29
T1 sequence (whole entry): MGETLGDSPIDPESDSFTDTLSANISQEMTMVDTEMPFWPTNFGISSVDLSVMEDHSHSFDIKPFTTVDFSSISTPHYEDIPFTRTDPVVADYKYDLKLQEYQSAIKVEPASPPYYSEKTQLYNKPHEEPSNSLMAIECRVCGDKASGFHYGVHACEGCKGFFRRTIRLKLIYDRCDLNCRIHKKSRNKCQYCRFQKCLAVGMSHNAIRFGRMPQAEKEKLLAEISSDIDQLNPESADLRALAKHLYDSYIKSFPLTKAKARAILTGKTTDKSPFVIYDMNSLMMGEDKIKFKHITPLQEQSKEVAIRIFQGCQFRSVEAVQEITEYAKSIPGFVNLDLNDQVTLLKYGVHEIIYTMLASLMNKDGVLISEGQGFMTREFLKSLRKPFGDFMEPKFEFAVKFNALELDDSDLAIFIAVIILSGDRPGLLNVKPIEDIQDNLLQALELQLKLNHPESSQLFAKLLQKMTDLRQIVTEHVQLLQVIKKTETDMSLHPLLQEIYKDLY
In short: (§1)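 HT-29 cells in DMEM-F12 with 5% FBS, seeded a day ahead; 10 μM compound or 0.1% DMSO control for 48 h, then 1 ng/mL TNF-α for 6 h. Culture supernatants centrifuged at 4 °C, stored at −80 °C. Secreted MIP-3α/CCL20, IL-8 and GRO-α quantified by ELISA. Mean ± SD; compared with TNF-α alone.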

[4] = biological target: T1, Peroxisome proliferator-activated receptor gamma (Homo sapiens); assay: Agonist activity at PPARgamma in human HT29 cells assessed as reduction in TNFalpha-induced MIP3alpha gene expression in PPARgamma knockdown human HT29 cells at 10 uM after 48 hrs by real-time qPCR analysis; type: cell-based; settings: HT-29
In short: (§2)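 PPARγ knocked down in HT-29 cells by transfection with 30 nM siRNA, with negative-control siRNA alongside. Cells then given 10 μM compound for 48 h and 1 ng/mL TNF-α for 6 h. Marker mRNA measured by SYBR Green qPCR, normalized to GAPDH by 2−ΔΔCt. Biological triplicates.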

[5] = biological target: T1, Peroxisome proliferator-activated receptor gamma (Homo sapiens); assay: Agonist activity at PPARgamma in human HT29 cells assessed as reduction in TNFalpha-induced IL-1beta gene expression at 10 uM after 48 hrs by real-time qPCR analysis; type: cell-based; settings: HT-29
In short: (§3)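 HT-29 cells pretreated 48 h with 10 μM compound in 0.1% DMSO, then stimulated 6 h with 1 ng/mL TNF-α. Total RNA isolated with DNase digestion, reverse-transcribed, then SYBR Green qPCR run for 40 cycles. Expression normalized to GAPDH by 2−ΔΔCt and reported relative to DMSO-treated cells. Biological triplicates, mean ± SD; one-way ANOVA with Dunnett's test.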

[6] = biological target: T1, Peroxisome proliferator-activated receptor gamma (Homo sapiens); assay: Agonist activity at PPARgamma in human HT29 cells assessed as reduction in TNFalpha-induced MIP3alpha gene expression in at 10 uM after 48 hrs by ELISA; type: cell-based; settings: HT-29; in short: as §1
[7] = biological target: T1, Peroxisome proliferator-activated receptor gamma (Homo sapiens); assay: Agonist activity at PPARgamma in human HT29 cells assessed as reduction in TNFalpha-induced IL8 gene expression in at 10 uM after 48 hrs by ELISA; type: cell-based; settings: HT-29; in short: as §1
[8] = system: HT-29; assay: Cytotoxicity against human HT-29 cells assessed as cell viability at 10 uM after 54 hrs by CytoTox-Glo assay; type: cell-based; settings: ht-29, 54 h
[9] = biological target: T1, Peroxisome proliferator-activated receptor gamma (Homo sapiens); assay: Agonist activity at PPARgamma in human HT29 cells assessed as reduction in TNFalpha-induced GROgamma gene expression at 10 uM after 48 hrs by real-time qPCR analysis; type: cell-based; settings: HT-29; in short: as §3
[10] = biological target: T1, Peroxisome proliferator-activated receptor gamma (Homo sapiens); assay: Agonist activity at PPARgamma in human HT29 cells assessed as reduction in TNFalpha-induced GROalpha gene expression at 10 uM after 48 hrs by real-time qPCR analysis; type: cell-based; settings: HT-29; in short: as §3
[11] = biological target: T1, Peroxisome proliferator-activated receptor gamma (Homo sapiens); assay: Agonist activity at PPARgamma in human HT29 cells assessed as reduction in TNFalpha-induced MIP3alpha gene expression at 10 uM after 48 hrs by real-time qPCR analysis; type: cell-based; settings: HT-29; in short: as §3
[12] = biological target: T1, Peroxisome proliferator-activated receptor gamma (Homo sapiens); assay: Agonist activity at PPARgamma in human HT29 cells assessed as reduction in TNFalpha-induced IL8 gene expression at 10 uM after 48 hrs by real-time qPCR analysis; type: cell-based; settings: HT-29; in short: as §3
[13] = biological target: T1, Peroxisome proliferator-activated receptor gamma (Homo sapiens); assay: Agonist activity at PPARgamma in human HT29 cells assessed as reduction in TNFalpha-induced IL8 gene expression in PPARgamma knockdown human HT29 cells at 10 uM after 48 hrs by real-time qPCR analysis; type: cell-based; settings: HT-29; in short: as §2
[14] = biological target: T1, Peroxisome proliferator-activated receptor gamma (Homo sapiens); assay: Agonist activity at PPARgamma in human HT29 cells assessed as reduction in TNFalpha-induced GROalpha gene expression in PPARgamma knockdown human HT29 cells at 10 uM after 48 hrs by real-time qPCR analysis; type: cell-based; settings: HT-29; in short: as §2
[15] = biological target: T1, Peroxisome proliferator-activated receptor gamma (Homo sapiens); assay: Agonist activity at PPARgamma in human HT29 cells assessed as reduction in TNFalpha-induced COX2 gene expression at 10 uM after 48 hrs by real-time qPCR analysis; type: cell-based; settings: HT-29; in short: as §3
[16] = biological target: T1, Peroxisome proliferator-activated receptor gamma (Homo sapiens); assay: Agonist activity at PPARgamma in human HT29 cells assessed as reduction in TNFalpha-induced COX2 gene expression in PPARgamma knockdown human HT29 cells at 10 uM after 48 hrs by real-time qPCR analysis; type: cell-based; settings: HT-29; in short: as §2

Compound | Activity [1] | IC50 [2] | Activity [3] | inhibition [4] | inhibition [5] | Activity [6] | Activity [7] | Activity [8] | inhibition [9] | inhibition [10] | inhibition [11] | inhibition [12] | inhibition [13] | inhibition [14] | inhibition [15] | inhibition [16]
COc1cc(CCc2ccccc2)c(C(=O)O)c(O)c1C/C=C(\C)CCC=C(C)C | Non-toxic | 30.5 µM |  |  |  |  |  |  |  |  |  |  |  |  |  | 
COc1cc(CCc2ccccc2)c(C(=O)O)c(O)c1CC=C(C)C [AMORFRUTIN A] |  | 50.8 µM | Active | Active | inactive | Active | Active | Non-toxic | inactive | Active | Active | Active | inactive | inactive | Active | Active
